Experimental data from ChEMBL document CHEMBL3826907, “Design, synthesis and anti-P. falciparum activity of pyrazolopyridine-sulfonamide derivatives” (Bioorg Med Chem, 2016).

How the values were obtained:
Plasmodium falciparum [1] = experiment: Antimalarial activity against chloroquine-resistant Plasmodium falciparum W2; assay type: functional, organism-based
Summary of the method: (§1)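 P. falciparum W2 cultured in human A+ erythrocytes in RPMI 1640 with human serum, sorbitol-synchronized to rings. Parasitemia 0.05%, hematocrit 1.5%. […] Three freeze-thaw cycles, then HRPII sandwich ELISA read at 450 nm. IC50 from non-linear regression dose–response curves, three separate experiments (±SD).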

[2] = Cytotoxicity against african green monkey BGM cells after 24 hrs by MTT assay; assay type: cell-based; settings: chlorocebus aethiops, read-out: MLD50
Summary of the method: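 MTT (3 mg/mL) was added, the supernatant was removed after 3 h, and the dye was dissolved in DMSO. Read at 570 nm. MLD50 (minimal lethal dose for 50% of cells) taken from non-linear regression dose–response curves.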

Plasmodium falciparum [3] = experiment: Antimalarial activity against chloroquine/sulfadoxine-resistant Plasmodium falciparum W2 infected in human A+ erythrocytes assessed as reduction in parasite growth after 72 hrs by HRP2 detection based ELISA; assay type: functional, organism-based; settings: W2, 72 h; summary of the method: as §1
[4] = Selectivity index, ratio of MLD50 for african green monkey BGM cells to IC50 for chloroquine/sulfadoxine-resistant Plasmodium falciparum W2; assay type: toxicity, cell-based; settings: read-out: Selectivity Index
Summary of the method: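 Selectivity index calculated from the BGM MLD50 (24 h MTT, 570 nm, non-linear regression) and the W2 IC50 (72 h HRPII ELISA in A+ erythrocytes).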

Plasmodium falciparum [5] = experiment: Antimalarial activity against chloroquine-resistant and mefloquine-sensitive Plasmodium falciparum W2 infected in human A+ erythrocytes after 72 hrs by HRP2 detection based ELISA; assay type: functional, organism-based; settings: W2, 72 h; summary of the method: as §1

Row | Compound | IC50 (Plasmodium falciparum [1]) [µM] | CC50 at 24 h [2] [µM] | IC50 (Plasmodium falciparum [3]) [µM] | selectivity ratio [4] | IC50 (Plasmodium falciparum [5]) [µM]
1 | O=Cc1cn(-c2ccnc3cc(Cl)ccc23)nn1 | 1.4 |  |  |  | 
2 | CCOC(=O)c1cnc2c(cnn2-c2ccccc2)c1NCCCCNS(=O)(=O)c1ccc(OC)cc1 |  | 995 | 9.3 | 107 | 
3 | CCOC(=O)c1cnc2c(cnn2-c2ccccc2)c1NCCCCNS(=O)(=O)c1ccc(F)cc1 |  | 993 | 4.12 | 241 | 
4 | CCOC(=O)c1cnc2c(cnn2-c2ccccc2)c1NCCCCNS(=O)(=O)c1ccc(Cl)cc1 |  | > 1000 | 3.6 | > 278 | 
5 | COc1ccc(S(=O)(=O)NCCCCNc2c(C#N)cnc3c2cnn3-c2ccccc2)cc1 |  | 498 | 5 | 99.6 | 
6 | CCOC(=O)c1cnc2c(cnn2-c2ccccc2)c1NCCCCNS(=O)(=O)c1ccccc1 |  | 822 | 6.52 | 126 | 
7 | Cc1cc(Nc2ccc3ccccc3c2)n2nc(C(F)(F)F)nc2n1 |  |  |  |  | 0.023
8 | N#Cc1cnc2c(cnn2-c2ccccc2)c1NCCCCNS(=O)(=O)c1ccccc1 |  | 248 | 4.2 | 59 | 
9 | N#Cc1cnc2c(cnn2-c2ccccc2)c1NCCCCNS(=O)(=O)c1ccc(F)cc1 |  | 508 | 9.3 | 54.6 | 
10 | N#Cc1cnc2c(cnn2-c2ccccc2)c1NCCCCN |  | 503 | 5 | 101 | 
11 | Cc1ccc(S(=O)(=O)NCCCCNc2c(C#N)cnc3c2cnn3-c2ccccc2)cc1 |  | 682 | 3.6 | 189 | 
12 | CCOC(=O)c1cnc2c(cnn2-c2ccccc2)c1NCCCCNS(=O)(=O)c1ccc(C)cc1 |  | 596 | 3.46 | 172 | 
13 | N#Cc1cnc2c(cnn2-c2ccccc2)c1NCCCCNS(=O)(=O)c1ccc(Cl)cc1 |  | 418 | 7.5 | 55.7 | 
14 | COc1ncnc(NS(=O)(=O)c2ccc(N)cc2)c1OC [SULFADOXINE] |  | 310 | 15 | 20.7 | 
